{"data": "Measured values of several laboratories", "note": "Compare with care: the assays were run in different laboratories."}
{"Structure (SMILES)": "C[C@@H]1COCCN1c1cc(=O)n2c(n1)N(Cc1cncc(Cl)c1)[C@H](C(F)(F)F)CC2", "host": "C57BL/6 mouse", "medium": "plasma", "route": "intraperitoneal", "dose": "10 mg/kg", "setting": "single dose", "endpoint": "MRT(0-t)", "result": "0.45 h"}
{"Structure (SMILES)": "CCOC(=O)c1c(NC(=O)CNC(C)C)sc2c1CCCCC2", "host": "male mouse", "medium": "plasma", "route": "intraperitoneal", "dose": "5 mg/kg", "setting": "single dose", "endpoint": "MRT(0-inf)", "result": "1.79 h"}
{"Structure (SMILES)": "COC1=CC(c2ccc[nH]2)=N/C1=C\\c1cc(Cc2ccc(OC(F)(F)F)cc2)c(C)[nH]1.Cl", "host": "male CD-1 mouse", "medium": "plasma", "route": "oral", "dose": "40 mg/kg", "setting": "single dose", "endpoint": "MRT(0-t)", "result": "34.4 h"}
{"Structure (SMILES)": "CCOC(=O)C1=C(CN2CCC[C@@H]2C(=O)Nc2ccc(B(O)O)cc2)NC(c2nccs2)=N[C@H]1c1ccc(F)cc1Br", "host": "CD-1 mouse", "medium": "plasma", "route": "oral", "dose": "10 mg/kg", "endpoint": "MRT(0-inf)", "result": "1 h"}
{"Structure (SMILES)": "Cc1nc2ccc(OCc3ccc(C(F)(F)F)cc3)cc2[nH]1", "host": "male BALB/c mouse", "medium": "plasma", "route": "oral", "dose": "10 mg/kg", "endpoint": "MRT(0-inf)", "result": "4.04 h"}
{"Structure (SMILES)": "COC1=CC(c2ccc[nH]2)=N/C1=C\\c1[nH]c(Cc2ccc(OC(F)(F)F)cc2)cc1Cc1ccc(OC(F)(F)F)cc1", "host": "male CD-1 mouse", "medium": "liver", "route": "oral", "dose": "40 mg/kg", "setting": "single dose", "endpoint": "MRT(0-t)", "result": "22.2 h"}
{"Structure (SMILES)": "Cc1ccc(CCC(=O)Nc2nnc(S(N)(=O)=O)s2)cc1", "host": "male BALB/c mouse", "medium": "plasma", "route": "oral", "dose": "20 mg/kg", "endpoint": "MRT", "result": "3.74 h"}
{"Structure (SMILES)": "O=C1CCC(N2Cc3cc(C4CCN(Cc5ccccc5)CC4)ccc3C2=O)C(=O)N1 (stereo not shown)", "host": "male CD-1 mouse", "medium": "plasma", "route": "intravenous", "dose": "1 mg/kg", "endpoint": "MRT(0-inf)", "result": "3.34 h"}
{"Structure (SMILES)": "OCc1nc2ccc(NCc3ccc(C(F)(F)F)cc3)cc2[nH]1", "host": "male BALB/c mouse", "medium": "plasma", "route": "intravenous", "dose": "1 mg/kg", "endpoint": "MRT(0-inf)", "result": "1.1 h"}
{"Structure (SMILES)": "CC[C@H](C)[C@H](NC(=O)[C@H](CCC(=O)O)NC(=O)[C@H](CCC(=O)O)NC(=O)[C@@H]1CCCN1C(=O)[C@H](CO)NC(=O)[C@H](C)NC(=O)[C@H](CC(=O)O)NC(=O)[C@H](CCC(=O)O)NC(=O)[C@H](CCC(=O)O)NC(=O)[C@@H]1CCCN1C(=O)[C@H](CCCCNC(=O)COCCOCCNC(=O)COCCOCCNC(=O)CC[C@H](NC(=O)CCCCCCCCCCCCCCCCC(=O)O)C(=O)O)NC(=O)[C@H](C)NC(=O)[C@@H]1CCCN1C(=O)[C@H](C)NC(=O)CC(C)C)C(=O)N[C@@H](CCC(N)=O)C(=O)N[C@@H](CCCNC(=N)N)C(=O)N[C@@H](Cc1ccc(O)cc1)C(=O)N[C@@H](Cc1ccc(O)cc1)C(=O)N[C@H](C(=O)N[C@@H](CO)C(=O)N[C@@H](CC(C)C)C(=O)N[C@@H](CCCNC(=N)N)C(=O)N[C@@H](Cc1c[nH]cn1)C(=O)N[C@@H](Cc1ccc(O)cc1)C(=O)N[C@@H](Cc1ccc(O)cc1)C(=O)N[C@@H](CC(N)=O)C(=O)N[C@@H](Cc1c[nH]c2ccccc12)C(=O)N[C@@H](CC(C)C)C(=O)N[C@H](C(=O)N[C@@H](CCCNC(=N)N)C(=O)N[C@@H](CCC(N)=O)C(=O)N[C@@H](CCCNC(=N)N)C(=O)N[C@@H](Cc1ccc(O)cc1)C(N)=O)[C@@H](C)O)C(C)C", "host": "male NMRI mouse", "medium": "plasma", "route": "subcutaneous", "dose": "30 nmol/kg", "setting": "single dose", "endpoint": "MRT", "result": "18 h"}
